Experiment in all cases: spectral perturbation titration
Common to all, as to type: binding

Experiment [1] has as its target T1, nitrate reductase (NarB) (Synechococcus elongatus, UniProt P39458, R84K).
T1 sequence (P39458 15-729 R84K): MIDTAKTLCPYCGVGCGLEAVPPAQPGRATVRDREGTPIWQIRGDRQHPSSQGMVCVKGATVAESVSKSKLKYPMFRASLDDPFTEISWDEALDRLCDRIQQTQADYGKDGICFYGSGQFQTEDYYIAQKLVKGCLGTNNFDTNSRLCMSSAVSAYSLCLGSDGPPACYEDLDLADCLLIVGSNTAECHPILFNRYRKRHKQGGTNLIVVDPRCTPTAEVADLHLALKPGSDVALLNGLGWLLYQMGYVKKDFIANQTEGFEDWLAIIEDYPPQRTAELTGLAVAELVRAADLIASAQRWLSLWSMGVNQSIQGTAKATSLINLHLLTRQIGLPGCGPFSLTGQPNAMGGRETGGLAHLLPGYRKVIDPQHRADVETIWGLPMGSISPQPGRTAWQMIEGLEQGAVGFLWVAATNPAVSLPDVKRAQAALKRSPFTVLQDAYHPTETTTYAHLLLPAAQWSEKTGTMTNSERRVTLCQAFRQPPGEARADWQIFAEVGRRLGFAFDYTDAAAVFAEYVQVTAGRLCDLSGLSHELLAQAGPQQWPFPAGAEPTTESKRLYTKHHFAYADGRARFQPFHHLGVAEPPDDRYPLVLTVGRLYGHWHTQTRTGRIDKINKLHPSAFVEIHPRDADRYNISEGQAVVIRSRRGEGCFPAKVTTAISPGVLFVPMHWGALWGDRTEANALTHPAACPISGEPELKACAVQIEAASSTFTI
The method in brief:
(§1)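 Single-residue NarB variants were made by site-directed mutagenesis and expressed and purified as for wild type (His6, Co affinity, DEAE, gel filtration). Complex formation with ferredoxin or nitrate was followed by difference absorbance at variant-specific wavelength pairs chosen for signal:noise. The change at saturating nitrate was taken as 100% complex. Kd came from fitting perturbation magnitude against ligand concentration to a single binding isotherm.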

Experiment [2] concerns the target T2, nitrate reductase (NarB) (Synechococcus elongatus, UniProt P39458, K144R).
T2 sequence (P39458 15-729 K144R): T1 sequence (P39458 15-729 R84K) with K70R, K130R
The method in brief: as §1

The target of experiment [3] is T3, nitrate reductase (NarB) (Synechococcus elongatus, UniProt P39458, K72R).
T3 sequence (P39458 15-729 K72R): T1 sequence (P39458 15-729 R84K) with K58R, K70R
The method in brief: as §1

Drawing on paper PMC3741069 (Biochemistry, 2013), this text covers Kd for 1 molecule.

Positions count from the first letter of the chain named.

As a reminder, the Kd is the concentration at which binding is half-saturated. Low values mean tighter binding, high ones weaker binding.

Regarding `O=[N+]([O-])O` [nitrate], the Kd at nitrate reductase (NarB) [1] came to 6 ± 1 µM; on nitrate reductase (NarB) [2] it was 13.4 ± 3 µM; at nitrate reductase (NarB) [3], 15.5 ± 5 µM.
